Most compounds without a hit are left out; they make up all but 2.1% or so of the library.
EP2 antag – EP2 receptor (human) inhibition | P43116 | actives 0.52% (n = 260,000) | inhibition, % at 25 µM | C6 glioma cells expressing human EP2, cAMP TR-FRET; cells stimulated with saturating PGE2;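 active means percent inhibition above 40 after rounding to a whole number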;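 further: rat C6 glioma host cells with rolipram phosphodiesterase inhibitor present; the protocol text gives 20 µM as final concentration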
Thrombin inh – blocks human thrombin protease activity | inhibition, % at 5 µM | AID 1046 | alpha-thrombin, Boc-VPR-AMC fluorogenic substrate cleavage | P00734 | actives 0.26% (n = 220,000);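 active means inhibition at or above 40%; inactive means inhibition below 40%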
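Material: Human alpha-thrombin protein | Buffer or medium: pH 7.5 Tris-saline with Tween 20 | Reagent: Boc-VPR-AMC substrate, 15 µM final | Schedule: Reaction at ambient temperature | Detection: AMC fluorescence at 355 nm excitation and 460 nm emission | Evaluation: Percent inhibition scaled between no-compound controls and no-enzyme blanks | Controls: no-compound enzyme wells and no-enzyme blanks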
EP2 mod – EP2 receptor (human) modulation. induction, % at 25 µM. P43116. actives 0.83% (n = 260,000). EP2-expressing cells, cAMP HTRF FRET, PGE2 co-stimulation;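 active means compounds whose cAMP rise, as percent of the full-agonist control response, exceeds 60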;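 further: rat C6 glioma line stably carrying human EP2 under a CMV promoter; the protocol text gives 20 µM as final concentration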
FXIIa inh 1536 – inhibitors of human coagulation factor XIIa | P00748 | purified FXIIa, Boc-QGR-AMC fluorogenic substrate, 2 h | actives 0.3% (n = 220,000) | inhibition, % at 5 µM; in the data active means inhibition above about 40%
FXIa inh 1536 – blocks human coagulation factor XIa protease activity | purified FXIa, Boc-Glu-Ala-Arg-AMC fluorogenic substrate | inhibition, % at 5 µM | actives 0.14% (n = 220,000);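 active means inhibition of at least 40%; inactive means inhibition below 40%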;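 further: fluorescence of freed AMC excited at 355 nm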
Target sequence (P03951 19-387 limits assumed): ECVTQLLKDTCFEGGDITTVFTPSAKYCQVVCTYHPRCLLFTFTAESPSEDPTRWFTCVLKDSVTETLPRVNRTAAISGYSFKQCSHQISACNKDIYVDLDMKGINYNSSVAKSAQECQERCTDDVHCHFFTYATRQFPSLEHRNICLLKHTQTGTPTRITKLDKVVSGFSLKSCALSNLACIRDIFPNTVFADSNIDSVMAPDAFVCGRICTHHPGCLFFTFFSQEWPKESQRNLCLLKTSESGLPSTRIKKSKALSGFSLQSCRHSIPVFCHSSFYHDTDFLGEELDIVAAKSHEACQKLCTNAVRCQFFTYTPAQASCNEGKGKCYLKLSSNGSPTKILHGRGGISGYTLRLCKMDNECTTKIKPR
Target sequence (P03951 388-625 limits assumed): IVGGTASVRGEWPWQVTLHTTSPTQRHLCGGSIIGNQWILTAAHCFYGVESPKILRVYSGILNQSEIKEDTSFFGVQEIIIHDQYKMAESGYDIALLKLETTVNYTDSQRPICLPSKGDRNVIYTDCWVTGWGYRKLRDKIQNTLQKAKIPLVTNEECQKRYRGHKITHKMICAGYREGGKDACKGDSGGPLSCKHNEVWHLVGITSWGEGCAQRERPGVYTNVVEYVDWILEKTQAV
KLK5 inh – blocks human kallikrein 5 protease activity | Q9Y337 | recombinant hK5, fluorogenic AMC substrate cleavage | inhibition, % at 5 µM | actives 0.59% (n = 210,000) | AID 873;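 active means inhibition of 40% or more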
EP2 confirm – human EP2 receptor cAMP induction, negative in counter-screens; calls only at 20 µM (by protocol); shares compounds with EP2 mod; actives 47% (n = 1,300); C6 glioma EP2 cells, cAMP HTRF induction; plus low (about EC15) PGE2 agonist;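 active means cAMP induction above 50% in the main assay while under 30% in all four parallel counter assays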;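 further: rat C6 glioma cells stably expressing human EP2 receptor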
Hits are given with their value; i = inactive; nt = no result shown; + = active, no number.

SMILES	EP2 antag	Thrombin inh	EP2 mod	FXIIa inh 1536	FXIa inh 1536	KLK5 inh	others
O=C(O)C[SH+]CC(=O)O.O=C(O)C[SH+]CC(=O)O.[Cu]	44	nt	i	nt	nt	nt
NC(=O)c1c([N+](=O)[O-])no[n+]1[O-]	119	nt	i	nt	nt	nt
Nc1nc(N)c(N=Nc2ccc([As](=O)(O)O)cc2)c(=O)[nH]1	42	nt	i	nt	nt	nt
Nc1ccncc1	i	i	i	i	i	i
O=c1c2ccccc2nc(SCC2CCCCO2)n1-c1ccccc1 (stereo unspecified)	i	i	64	i	i	i
COC(=O)C(O)(c1c(C)[nH]n(-c2ccccc2)c1=O)C(F)(F)F (stereo unspecified)	i	i	i	i	i	99
O=C1NC(=O)N(Cc2ccccc2)C(=O)/C1=C/C=C/c1ccco1	106	i	i	i	i	i
O=[As](O)(O)c1ccc(N=Nc2ccc(O)cc2)cc1	i	i	i	i	i	i
O=C(c1ccccc1)C1CCCN(Cc2nc(-c3cnccn3)no2)C1 (stereo unspecified)	i	i	i	i	i	i
CCC(C)C(=O)O[C@@H]1C[C@@]2(C)[C@H](c3ccoc3)OC(=O)CC23OC2(C)O[C@]14[C@]1(C)[C@@H](CC(=O)OC)C5(C)CC1(O)[C@](O)(C5OC(=O)C1(C)OC1C)[C@@H](OC(C)=O)[C@]34O2 (stereo partly specified)	i	nt	i	nt	nt	nt
O=C(CN1C(=O)CN=C(c2ccccc2)c2c1sc1c2CCCC1)N1CCOCC1	i	nt	i	nt	nt	nt
Clc1ccc(Cl)c2c1NC(c1cccnc1)C1CC=CC21 (stereo unspecified)	i	nt	87	nt	nt	nt
CC[C@]1(OC(=O)CN)C(=O)OCc2c1cc1n(c2=O)Cc2cc3ccccc3nc2-1	41	nt	i	nt	nt	nt
CCN(CCN(C)C)C(=O)Cc1c(C)[nH]c2ccc(Cl)cc12	i	nt	i	nt	nt	nt
CCCCCCCCCCCCCCCC[n+]1ccccc1	69	nt	i	nt	nt	nt
CCN1CCN(C(=O)Cc2cccc3ccccc23)CC1	i	nt	i	nt	nt	nt
Cc1nc(-c2ccccc2)c(CC(=O)N(C)CCN(C)C)s1	i	nt	i	nt	nt	nt
COc1ccc(CN2CCN(C(=O)COc3ccc(OC)cc3)CC2)cc1	i	nt	i	nt	nt	nt
COc1cccc(C2(O)CCN(CCNC(=O)c3ccccc3F)CC2)c1	i	nt	i	nt	nt	nt
Cn1cccc1/C=C1\C(=O)NC(=O)N(CCC2=CCCCC2)C1=O	i	i	i	i	i	i
O=C(c1cccnc1)C1CCCN(Cc2nc(-c3cnccn3)no2)C1 (stereo unspecified)	i	i	i	41	i	i
Cc1ccc(OP(=O)(Oc2ccc(C)cc2)N2C=Cc3ccccc3[C@H]2C#N)cc1	42	nt	i	nt	nt	nt
COC(=O)C(O)(c1c[nH]c2ccccc12)C(F)(F)F (stereo unspecified)	i	i	i	i	i	i
C[C@]12CC[C@H](O)CC1=CC[C@@H]1[C@@H]2CC[C@]2(C)C(=O)CC[C@@H]12	i	nt	i	nt	nt	nt
O=C1NC(=O)N(c2ccccc2)C(=O)/C1=C/c1ccc(Sc2ccccc2)o1	41	i	i	i	i	i
SMILES	EP2 antag	Thrombin inh	EP2 mod	FXIIa inh 1536	FXIa inh 1536	KLK5 inh	others
CC(C)C1(C)N=C(c2ncccc2C(=O)O)NC1=O (stereo unspecified)	i	i	72	i	i	i	EP2 confirm=i
Cc1ccc(OP(N)(=O)Oc2ccc(C)cc2)cc1	i	i	i	i	i	i
Cc1ncc(CN2CCCC(C(=O)c3ccc(C(C)(C)C)cc3)C2)s1 (stereo unspecified)	i	i	i	63	i	i
O=[As](O)(O)c1ccc(N=Nc2ccc([As](=O)(O)O)cc2)cc1	50	nt	i	nt	nt	nt
C[C@@H]1O[C@H](OC2[C@@H](O)[C@H](O)C(O)[C@H](O)[C@H]2O)[C@@H](N)C[C@H]1N=C(N)C(=O)O (stereo partly specified)	51	nt	i	nt	nt	nt
Cc1ccc2scc(CC(=O)N(CCN(C)C)C3CCN(C)CC3)c2c1	i	nt	i	nt	nt	nt
CC1CC[C@]2(NC1)O[C@H]1CC3C4CC[C@H]5C[C@@H](O)CC[C@]5(C)C4CC[C@]3(C)[C@H]1[C@@H]2C (stereo partly specified)	i	nt	i	nt	nt	nt
ClCC[N+]12CC[N+](CCCl)(CC1)C2 (tested in a mixture with another compound)	46	nt	i	nt	nt	nt
COc1ccc(OCC(=O)N2CCN(Cc3ccc(SC)cc3)CC2)cc1	i	49	i	i	i	i
Nc1nc(N)c(N=Nc2ccc([As](=O)(O)O)c(O)c2)c(N)n1	i	nt	i	nt	nt	nt
C[C@]12CCC3C(CC[C@H]4C[C@H](OS(=O)(=O)O)CC[C@]34C)C1CCC2=O (stereo partly specified)	i	nt	i	nt	nt	nt
CCC1(OC(=O)CN)C(=O)OCc2c1cc1n(c2=O)Cc2cc3ccccc3nc2-1 (stereo unspecified)	i	i	i	i	i	i
COCCNC(=O)CN1C2CCC1CC(O)(c1ccccn1)C2 (stereo unspecified)	nt	nt	i	nt	nt	nt
Cn1cccc1/C=C1\C(=O)NC(=O)N(Cc2ccccc2Cl)C1=O	i	i	i	i	48	i
CC1(C)CCC(C)(C)c2c1ccc(O)c2Cc1c(O)ccc2c1C(C)(C)CCC2(C)C	45	nt	i	nt	nt	nt
CCC(CC)N1CCN(Cc2ccc(OC)cc2)CC1	i	nt	i	nt	nt	nt
C[As+](C)(c1ccc(Br)c([N+](=O)[O-])c1)c1ccc(Br)c([N+](=O)[O-])c1.O=[N+]([O-])O	44	nt	i	nt	nt	nt
C[C@]12CCC3C(CC[C@H]4C[C@@H](Cl)CC[C@]34C)C1CCC2=O (stereo partly specified)	i	nt	64	nt	nt	nt	EP2 confirm=+
COc1ccc(-n2c(SC)nc3ccccc3c2=O)cc1	i	i	i	i	i	i
C#CCOc1ccc(CN2C3CCC2CC(O)(c2nccn2C)C3)cc1 (stereo unspecified)	i	nt	i	nt	nt	nt
COc1cccc(CN2CCN(C(=O)Cc3cc(OC)ccc3OC)[C@@H](C)C2)c1	nt	nt	i	nt	nt	nt
O=C(CN1C2CCC1CC(O)(c1ccco1)C2)N(C1CCCCC1)C1CCCCC1 (stereo unspecified)	nt	nt	i	nt	nt	nt
CC(C)c1ccc(N2C(=O)NC(=O)/C(=C\C=C\c3ccco3)C2=O)cc1	100	i	i	i	i	i
C[C@]12CC[C@H](O)C[C@@H]1CC[C@H]1[C@H]2CC[C@@]2(C)[C@H](C3=CC(=O)OC3)[C@H](O)C[C@]12O	43	nt	i	nt	nt	nt
CC(=O)O/C(=C1\C[C@@H]2[C@H]3CC=C4C[C@@H](OC(C)=O)CC[C@]4(C)[C@@H]3CC[C@@]2(C)C1=O)C(F)(F)F	47	nt	i	nt	nt	nt
Nc1ccncc1Cl	i	i	i	i	i	41
O=C(N/N=C/c1c(O)n(CCc2ccccc2)c(=O)[nH]c1=O)c1ccncc1	i	50	i	i	i	i
